Laboratory results from ChEMBL document CHEMBL4028864 (J Med Chem, 2017).

Key:
OPM-2 = assay: Antiproliferative activity against human OPM2 cells assessed as cell viability at 10 uM after 48 hrs by CellTiter-Glo luminescent assay relative to control; type: functional
KMS-12-BM = assay: Antiproliferative activity against human KMS-12-BM cells assessed as cell viability at 10 uM after 48 hrs by CellTiter-Glo luminescent assay relative to control; type: functional
MV4-11 = assay: Antiproliferative activity against human MV4-11 cells assessed as cell viability at 10 uM after 48 hrs by CellTiter-Glo luminescent assay relative to control; type: functional
MOLM-14 = assay: Antiproliferative activity against human MOLM14 cells assessed as cell viability at 10 uM after 48 hrs by CellTiter-Glo luminescent assay relative to control; type: functional
HCT-116 = assay: Antiproliferative activity against human HCT116 cells after 72 hrs by MTT assay; type: functional, cell-based; details: HCT-116, 72 h
PC-3 = assay: cells; type: functional, cell-based; details: Homo sapiens, PC-3, 72 h
HL-60 = assay: Antiproliferative activity against human HL60 cells; type: functional, cell-based
[1] = biological target: T1, Tyrosine-protein kinase JAK2 (Homo sapiens, UniProt O60674); assay: Binding affinity to N-terminal His tagged human recombinant JAK2 (1014 to 1132 residues) expressed in Escherichia coli after 300 mins by LC/MS analysis; details: read-out: Kd(app)
T1 sequence (O60674 whole entry, the tested form may be a part): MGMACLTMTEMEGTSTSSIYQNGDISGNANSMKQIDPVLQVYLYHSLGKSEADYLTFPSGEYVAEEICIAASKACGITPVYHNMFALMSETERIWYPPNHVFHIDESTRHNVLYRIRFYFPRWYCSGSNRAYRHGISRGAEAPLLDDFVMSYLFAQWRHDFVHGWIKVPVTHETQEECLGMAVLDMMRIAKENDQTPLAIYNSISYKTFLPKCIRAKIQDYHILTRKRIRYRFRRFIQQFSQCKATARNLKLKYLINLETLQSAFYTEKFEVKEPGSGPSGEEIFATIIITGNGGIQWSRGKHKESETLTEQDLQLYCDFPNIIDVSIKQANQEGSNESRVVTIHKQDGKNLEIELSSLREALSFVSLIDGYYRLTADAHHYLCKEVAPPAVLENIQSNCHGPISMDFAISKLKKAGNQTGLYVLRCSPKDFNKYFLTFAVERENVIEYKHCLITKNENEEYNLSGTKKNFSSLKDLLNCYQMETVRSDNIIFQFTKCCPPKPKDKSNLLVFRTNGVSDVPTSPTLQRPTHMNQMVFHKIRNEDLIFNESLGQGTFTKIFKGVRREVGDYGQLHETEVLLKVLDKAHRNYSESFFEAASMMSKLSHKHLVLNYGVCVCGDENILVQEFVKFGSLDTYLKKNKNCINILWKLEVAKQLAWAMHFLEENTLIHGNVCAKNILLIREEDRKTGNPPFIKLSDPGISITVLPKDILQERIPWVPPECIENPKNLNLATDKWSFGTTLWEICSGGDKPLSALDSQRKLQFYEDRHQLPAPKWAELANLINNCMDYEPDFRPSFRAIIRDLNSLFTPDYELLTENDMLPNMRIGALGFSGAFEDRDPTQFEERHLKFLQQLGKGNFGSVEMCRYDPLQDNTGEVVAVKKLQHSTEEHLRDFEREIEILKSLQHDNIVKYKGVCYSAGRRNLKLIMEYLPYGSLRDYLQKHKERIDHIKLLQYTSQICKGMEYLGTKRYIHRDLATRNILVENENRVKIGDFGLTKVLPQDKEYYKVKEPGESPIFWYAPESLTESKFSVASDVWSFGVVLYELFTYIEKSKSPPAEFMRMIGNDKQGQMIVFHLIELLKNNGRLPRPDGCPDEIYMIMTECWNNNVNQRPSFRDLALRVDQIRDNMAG
In short: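 JAK2 in Tris/glycerol/urea storage buffer was exchanged into sodium phosphate/NaCl pH 7.5 and immobilized on periodate-oxidized diol silica (Schiff base, NaBH3CN, 116 h, 4 °C), then packed into a 35 × 0.5 mm column. Compounds were run at 10 μM final (50 μM for one analyte) in 20 mM ammonium acetate pH 6.8 at 20 μL/min. Detection was by SIM [M+H]+, with DMSO as void marker. Retention time was taken from the EIC peak apex, n = 3, with runs up to 300 min.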

Histone deacetylase 1 = Histone deacetylase 1 (Homo sapiens, UniProt Q13547); assay: Inhibition of C-terminal FLAG His tagged full length human recombinant HDAC1 (1 to 482 residues) expressed in baculovirus infected sf21 cells using RHKKAc as substrate in presence of ATP
Chain of Histone deacetylase 1 (Q13547 whole entry, the tested form may be a part): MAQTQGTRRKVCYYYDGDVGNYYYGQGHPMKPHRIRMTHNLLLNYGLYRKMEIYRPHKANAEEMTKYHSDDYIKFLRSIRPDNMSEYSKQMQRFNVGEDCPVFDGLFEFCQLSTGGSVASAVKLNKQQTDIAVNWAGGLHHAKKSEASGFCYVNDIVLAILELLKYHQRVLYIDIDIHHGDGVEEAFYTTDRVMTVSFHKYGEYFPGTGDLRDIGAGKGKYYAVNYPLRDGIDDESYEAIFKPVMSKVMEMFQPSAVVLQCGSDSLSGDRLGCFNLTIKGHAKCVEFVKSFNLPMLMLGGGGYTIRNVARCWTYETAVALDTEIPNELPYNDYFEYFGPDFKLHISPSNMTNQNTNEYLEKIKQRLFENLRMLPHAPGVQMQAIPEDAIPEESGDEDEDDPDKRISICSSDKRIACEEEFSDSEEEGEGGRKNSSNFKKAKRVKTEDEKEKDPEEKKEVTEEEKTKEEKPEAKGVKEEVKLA

[2] = biological target: T2, Protein deacetylase HDAC6 (Homo sapiens, UniProt Q9UBN7); assay: Inhibition of N-terminal GST tagged human HDAC6 (1 to 1215 residues) expressed in baculovirus infected insect cells using RHKKAc as substrate in presence of ATP
T2 sequence (Q9UBN7 whole entry): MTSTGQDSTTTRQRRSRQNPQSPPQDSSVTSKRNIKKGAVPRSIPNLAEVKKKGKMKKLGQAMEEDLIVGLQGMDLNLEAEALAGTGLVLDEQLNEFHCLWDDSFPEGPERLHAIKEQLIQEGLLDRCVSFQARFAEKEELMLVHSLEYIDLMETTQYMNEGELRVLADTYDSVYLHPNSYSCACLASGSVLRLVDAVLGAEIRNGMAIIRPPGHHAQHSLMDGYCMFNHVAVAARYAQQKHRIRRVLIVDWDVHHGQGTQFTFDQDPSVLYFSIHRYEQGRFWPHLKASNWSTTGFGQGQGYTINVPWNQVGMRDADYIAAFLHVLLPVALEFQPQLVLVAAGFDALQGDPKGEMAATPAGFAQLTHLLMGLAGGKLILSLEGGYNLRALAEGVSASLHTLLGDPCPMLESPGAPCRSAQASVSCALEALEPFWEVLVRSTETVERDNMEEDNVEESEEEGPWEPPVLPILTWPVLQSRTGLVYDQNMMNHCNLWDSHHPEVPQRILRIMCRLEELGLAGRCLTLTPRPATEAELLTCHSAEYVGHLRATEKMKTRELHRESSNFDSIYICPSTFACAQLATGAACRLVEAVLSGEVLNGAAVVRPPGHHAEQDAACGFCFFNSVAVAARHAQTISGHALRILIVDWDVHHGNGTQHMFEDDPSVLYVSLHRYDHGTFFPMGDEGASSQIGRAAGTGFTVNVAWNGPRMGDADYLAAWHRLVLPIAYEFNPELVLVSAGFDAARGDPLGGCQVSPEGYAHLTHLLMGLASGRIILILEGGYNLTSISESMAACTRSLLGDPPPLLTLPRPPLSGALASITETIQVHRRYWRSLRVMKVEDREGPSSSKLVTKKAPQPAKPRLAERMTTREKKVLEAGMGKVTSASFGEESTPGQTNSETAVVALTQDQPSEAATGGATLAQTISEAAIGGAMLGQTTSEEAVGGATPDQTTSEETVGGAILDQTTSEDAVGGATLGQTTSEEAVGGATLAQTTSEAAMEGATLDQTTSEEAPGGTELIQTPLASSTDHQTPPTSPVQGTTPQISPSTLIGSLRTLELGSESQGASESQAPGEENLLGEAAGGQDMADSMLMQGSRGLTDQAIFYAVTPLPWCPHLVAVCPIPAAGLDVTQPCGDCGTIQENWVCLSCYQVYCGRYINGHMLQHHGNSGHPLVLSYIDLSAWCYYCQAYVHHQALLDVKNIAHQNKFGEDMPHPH

HEL 92.1.7 = assay: cells; type: functional, cell-based; details: Homo sapiens, HEL 92.1.7, 36 h
Jurkat = assay: cells; type: functional, cell-based; details: Homo sapiens
[3] = biological target: T1, Tyrosine-protein kinase JAK2; assay: Inhibition of human JAK2 using poly[Glu:Tyr] as substrate in presence of [gamma-33P]-ATP
MDA-MB-231 = assay: cells; type: functional, cell-based; details: Homo sapiens, MDA-MB-231, 72 h
MCF7 = assay: cells; type: functional, cell-based; details: Homo sapiens, MCF7, 72 h

Row | IC50 (HCT-116) [µM] | IC50 (PC-3) [µM] | IC50 (HL-60) [µM] | Kd [1] [nM] | IC50 (Histone deacetylase 1) [nM] | IC50 [2] [nM] | IC50 (HEL 92.1.7) [µM] | IC50 (Jurkat) [µM] | IC50 [3] [nM] | IC50 (MDA-MB-231) [µM] | IC50 (MCF7) [µM] | Structure (SMILES) | Activity (OPM-2) [%] | Activity (KMS-12-BM) [%] | Activity (MV4-11) [%] | Activity (MOLM-14) [%]
1 | – | – | – | – | – | – | – | – | – | – | – | N#CC[C@H](C1CCCC1)n1cc(-c2ncnc3[nH]ccc23)cn1 [RUXOLITINIB] | 74 | 59 | 52 | 73
2 | 25.3 | 17 | > 10 | 200 | 2650 | 148 | > 4 | > 4 | 502 | 13.3 | 14.4 | O=C(/C=C/c1ccc(NCCCn2cc(-c3ncnc4[nH]ccc34)cn2)cc1)NO | – | – | – | –
